ChEMBL document CHEMBL4725393, “Prodrug Strategies to Improve the Solubility of the HCV NS5A Inhibitor Pibrentasvir (ABT-530)” (J Med Chem, 2020)
≈ marks a conversion by molar mass, not a printed value.

Columns and labels:
[1] = Equilibrium solubility of compound at pH 1 incubated for 24 to 48 hrs by HPLC analysis; format: physicochemical; conditions: buffer, time 24-48 hrs
Method in brief: (§1)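 For equilibrium solubility, excess solid was added to 3–4 mL of medium, in triplicate. Suspension pH was read after equilibration. Solids were removed by centrifugation at 4000 rpm at 25 °C, and the supernatant was passed through a 0.45 µm filter, discarding the first 2 mL. The filtrate was quantified by HPLC against standard curves.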

[2] = Stability of compound at pH 7.4 assessed as prodrug remaining level at 125 ug/ml incubated for 3 hrs by HPLC analysis; format: physicochemical; conditions: buffer, pH 7.4, 3 h, at 125 µg/mL
[3] = AUC in CD1 mouse assessed as pibrentasvir1 level at 6 mg/kg, po measured up to 24 hrs; format: ADME, organism-based; parameters: route oral, dose 6 mg/kg, time <=24; conditions: in vivo
Method in brief: (§2)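 CD-1 mice with free access to food and water received an oral gavage of prodrug or PIB at 10 mL/kg in 0.2% HPMC. The dose was adjusted for prodrug MW to equal 6 mg/kg PIB. K2EDTA blood was drawn at 0.25, 0.5, 1, 3, 6, 9, 12 and 24 h. Plasma was spun at 3200 x g for 5 min at ~4°C and stored below -15°C. PIB and prodrug were measured; AUC in ng·h/mL, Cmax in ng/mL.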

[4] = Stability of compound at pH 7.4 assessed as prodrug remaining level at 125 ug/ml incubated for 24 hrs by HPLC analysis; format: physicochemical; conditions: buffer, pH 7.4, 24 h, at 125 µg/mL
Method in brief: (§3)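 A DMSO stock of about 1.25 mg/mL was diluted into 0.1 N HCl (pH 1) or 50 mM phosphate buffer (pH 7.4), giving final concentrations of ~125 µg/mL prodrug and 10% DMSO. The solution was filtered and held at 37 °C in the HPLC autosampler, with injections at several times over 24 h. Percent remaining was calculated from prodrug peak area relative to t0.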

[5] = Cmax in CD1 mouse assessed as pibrentasvir1 level at 6 mg/kg, po measured up to 24 hrs; format: ADME, organism-based; parameters: route oral, dose 6 mg/kg, time <=24; conditions: in vivo; method in brief: as §2
[6] = Solubility in FeSSIF at pH 5; format: physicochemical; method in brief: as §1
[7] = Equilibrium solubility of compound at pH 7.4 incubated for 24 to 48 hrs by HPLC analysis; format: physicochemical; conditions: buffer, time 24-48 hrs; method in brief: as §1
[8] = Cmax in beagle dog assessed as pibrentasvir1 level at 40 mg, po measured up to 24 hrs; format: ADME, organism-based, Canis lupus familiaris; parameters: route oral, dose 40 mg, time <=24; conditions: in vivo
Method in brief: (§4)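 The dose equalled 40 mg PIB after adjustment for prodrug MW. Food was returned at 12 h. K2EDTA plasma was sampled at 0.25–24 h. Cmax is in ng/mL and AUC in ng·h/mL.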

[9] = AUC in beagle dog assessed as pibrentasvir1 level at 40 mg, po measured up to 24 hrs; format: ADME, organism-based, Canis lupus familiaris; parameters: route oral, dose 40 mg, time <=24; conditions: in vivo; method in brief: as §4
[10] = Stability of compound at pH 1 assessed as prodrug remaining level at 125 ug/ml incubated for 24 hrs by HPLC analysis; format: physicochemical; conditions: buffer, pH 1, 24 h, at 125 µg/mL; method in brief: as §3
[11] = AUC in cynomolgus monkey at 2 mg/kg, po measured up to 12 hrs; format: ADME, organism-based, Macaca fascicularis; parameters: route oral, dose 2 mg/kg, time <=12; conditions: in vivo
Method in brief: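 Female cynomolgus monkeys were fasted overnight and dosed by gastric intubation with a suspension in 0.5% HPMC at 0.5 mL/kg. The dose was MW-adjusted to 2 mg/kg PIB equivalent, and food was returned at 4 h. Plasma was collected at intervals up to 12 h and assayed for PIB and prodrug to give AUC in ng·h/mL.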

[12] = Half life of compound at pH 7.4 at 125 ug/ml at 37 degC by HPLC analysis; format: physicochemical; conditions: dose 125 µg/ml
[13] = AUC in CD1 mouse at 6 mg/kg, po measured up to 24 hrs; format: ADME, organism-based; parameters: route oral, dose 6 mg/kg, time <=24; conditions: in vivo; method in brief: as §2
[14] = Lipophilicity, logD of compound; format: physicochemical; conditions: octanol/water
[15] = Protein binding in human plasma; format: ADME, cell-free; conditions: read-out: PPB (converted)
[16] = Aqueous solubility of compound at pH 2; format: physicochemical
[17] = Apparent permeability in MDCK cells; format: ADME, cell-based, Canis lupus familiaris; conditions: dog
[18] = Aqueous solubility of compound at pH 7; format: physicochemical
[19] = Permeability by PAMPA; format: ADME
[20] = Cmax in CD1 mouse at 3 mg/kg, po measured up to 24 hrs; format: ADME, organism-based; parameters: route oral, dose 3 mg/kg, time <=24; conditions: in vivo
Method in brief: (§5)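 CD-1 mice, fed ad libitum, were dosed orally at a prodrug-MW-adjusted dose equal to 3 mg/kg PIB, as a solution or suspension. Serial K2EDTA blood samples were taken from 0.25 to 24 h. Plasma was separated by centrifugation and kept frozen. PIB and prodrug levels were reported as Cmax (ng/mL) and AUC (ng·h/mL).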

[21] = AUC in CD1 mouse at 3 mg/kg, po measured up to 24 hrs; format: ADME, organism-based; parameters: route oral, dose 3 mg/kg, time <=24; conditions: in vivo; method in brief: as §5
[22] = AUC in beagle dog at 40 mg, po dosed as phase 2 tablet measured up to 24 hrs; format: ADME, organism-based, Canis lupus familiaris; parameters: route oral, dose 40 mg, time <=24; conditions: in vivo
Method in brief: (§6)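 Fasted beagle dogs received the 40 mg phase 2 PIB tablet (amorphous drug in polymer support), crushed for dosing.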

[23] = Cmax in beagle dog at 40 mg, po dosed as phase 2 tablet measured up to 24 hrs; format: ADME, organism-based, Canis lupus familiaris; parameters: route oral, dose 40 mg, time <=24; conditions: in vivo; method in brief: as §6
[24] = Cmax in beagle dog at 40 mg, po measured up to 24 hrs; format: ADME, organism-based, Canis lupus familiaris; parameters: route oral, dose 40 mg, time <=24; conditions: in vivo; method in brief: as §4
[25] = AUC in beagle dog at 40 mg, po measured up to 24 hrs; format: ADME, organism-based, Canis lupus familiaris; parameters: route oral, dose 40 mg, time <=24; conditions: in vivo; method in brief: as §4

solubility thermodynamic [1]	AUC [3]	Stabilty [4]	Cmax [5]	solubility [6]	solubility thermodynamic [7]	Cmax [8]	AUC [9]	Stabilty [10]	AUC at 12 h [11]	AUC at 24 h [13]	logD [14]	fraction unbound [15]	solubility [16]	Papp [17]	solubility [18]	Compound	further results
23 µg/mL (≈ 17.8 µM)	456 ng·h/mL	< 1%	26 ng/mL	> 1000 µg/mL	631 µg/mL (≈ 487 µM)	196 ng/mL	2140 ng·h/mL	54%	–	–	–	–	–	–	–	COC(=O)N[C@H](C(=O)N1CCC[C@H]1c1nc2cc(F)c([C@H]3CC[C@H](c4cc5nc([C@@H]6CCCN6C(=O)[C@@H](NC(=O)OC)[C@@H](C)OC)n(C(=O)OCCCOP(=O)(O)O)c5cc4F)N3c3cc(F)c(N4CCC(c5ccc(F)cc5)CC4)c(F)c3)cc2[nH]1)[C@@H](C)OC	Stabilty [2]: < 20%
–	–	–	–	40 µg/mL (≈ 47.7 µM)	–	–	–	–	–	–	2.5	0.025	< 100 µg/mL	1.4 ×10⁻⁶ cm/s	300 µg/mL (≈ 358 µM)	CC(C)(C)[C@@H]1NC(=O)O[C@@H]2CCC[C@H]2OC/C=C/C(F)(F)c2nc3ccccc3nc2O[C@@H]2C[C@@H](C(=O)N[C@]3(C(=O)NS(=O)(=O)C4(C)CC4)C[C@H]3C(F)F)N(C2)C1=O [GLECAPREVIR]	Papp [19]: 5.2 ×10⁻⁶ cm/s
422 µg/mL (≈ 379 µM)	6720 ng·h/mL	–	408 ng/mL	169 µg/mL (≈ 152 µM)	< 0.1 µg/mL	339 ng/mL	3860 ng·h/mL	–	166 ng·h/mL	6720 ng·h/mL	5.7	< 0.001	420 µg/mL (≈ 377 µM)	< 1 ×10⁻⁶ cm/s	< 0.1 µg/mL	COC(=O)N[C@H](C(=O)N1CCC[C@H]1c1nc2cc([C@H]3CC[C@H](c4cc5nc([C@@H]6CCCN6C(=O)[C@@H](NC(=O)OC)[C@@H](C)OC)[nH]c5cc4F)N3c3cc(F)c(N4CCC(c5ccc(F)cc5)CC4)c(F)c3)c(F)cc2[nH]1)[C@@H](C)OC [PIBRENTASVIR]	Cmax [20]: 280 ng/mL; AUC at 24 h [21]: 5170 ng·h/mL; AUC [22]: 2730 ng·h/mL; Cmax [23]: 239 ng/mL; Cmax [24]: 339 ng/mL; AUC at 24 h [25]: 3860 ng·h/mL

Further lines, the compound ahead of its results:

Compound	solubility thermodynamic [1]	AUC [3]	Stabilty [4]	Cmax [5]	solubility [6]	solubility thermodynamic [7]	Cmax [8]	AUC [9]	Stabilty [10]	AUC at 12 h [11]	AUC at 24 h [13]	logD [14]	fraction unbound [15]	solubility [16]	Papp [17]	solubility [18]	further results
COC(=O)N[C@H](C(=O)N1CCC[C@H]1c1nc2cc(F)c([C@H]3CC[C@H](c4cc5nc([C@@H]6CCCN6C(=O)[C@@H](NC(=O)OC)[C@@H](C)OC)n(COC(=O)Cc6ccc(OP(=O)(O)O)cc6)c5cc4F)N3c3cc(F)c(N4CCC(c5ccc(F)cc5)CC4)c(F)c3)cc2[nH]1)[C@@H](C)OC	45 µg/mL (≈ 33.2 µM)	16100 ng·h/mL	71%	905 ng/mL	> 1000 µg/mL	135 µg/mL (≈ 99.5 µM)	155 ng/mL	1920 ng·h/mL	74%	197 ng·h/mL	–	–	–	–	–	–	half-life at 125 ug/ml [12]: > 24 h
COC(=O)N[C@H](C(=O)N1CCC[C@H]1c1nc2cc(F)c([C@H]3CC[C@H](c4cc5nc([C@@H]6CCCN6C(=O)[C@@H](NC(=O)OC)[C@@H](C)OC)n(COC(=O)[C@@H](NC(=O)/C=C/C(=O)O)C(C)C)c5cc4F)N3c3cc(F)c(N4CCC(c5ccc(F)cc5)CC4)c(F)c3)cc2[nH]1)[C@@H](C)OC	203 µg/mL (≈ 151 µM)	231 ng·h/mL	67%	15 ng/mL	542 µg/mL (≈ 404 µM)	< 0.2 µg/mL	–	–	97%	–	354 ng·h/mL	–	–	–	–	–	–
